# OX1R antag-1: antagonists of human orexin 1 receptor (OX1R) | AID 485270 | O43613 | hit rate 1.8% among 330,000 | inhibition, % at 6.6 µM | OX1R-expressing cells, FRET antagonist read-out; in the data active means inhibition mostly above about 38%, no sharp cut-off; inactive means mostly below about 40%;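 further: 0% = agonist challenge alone and 100% = reference antagonist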
# OXTR agonist: human OXTR agonism | activation, % at 3 µM | CHO-OTR cells, Fluo-8 calcium fluorescence; normalized: DMSO 0%, oxytocin 100% | hit rate 0.32% among 320,000 | AID 2435 | P30559;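 active means activation above the mean of all tested compounds plus 3 SD, cutoff set per screening run, cut at about 20% in these data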;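 further: peak over basal fluorescence ratio from a 100 s FLIPR kinetic read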
# Target sequence (P30559 whole entry, looked up): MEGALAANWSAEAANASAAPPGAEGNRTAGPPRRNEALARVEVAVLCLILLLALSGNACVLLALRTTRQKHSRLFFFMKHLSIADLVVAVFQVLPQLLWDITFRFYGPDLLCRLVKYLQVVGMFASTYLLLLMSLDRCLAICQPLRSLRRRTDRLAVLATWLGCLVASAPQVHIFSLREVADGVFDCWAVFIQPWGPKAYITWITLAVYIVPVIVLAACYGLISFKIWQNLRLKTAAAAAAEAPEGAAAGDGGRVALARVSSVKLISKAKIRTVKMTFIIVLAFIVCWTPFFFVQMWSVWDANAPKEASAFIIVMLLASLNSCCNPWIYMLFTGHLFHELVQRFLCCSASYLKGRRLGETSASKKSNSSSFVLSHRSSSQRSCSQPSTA
# OX1R antag-2: human HCRTR1 antagonism | O43613 | CHO/OX1R cells, Fluo-8 calcium fluorescence, orexin A | inhibition, % at 5 µM | hit rate 0.43% among 330,000 | AID 434989;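 active means inhibition above its plate's threshold, mean inhibition of all tested compounds on the plate plus 3 SD, cut at about 37% in these data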;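 further: 0% = orexin A challenge wells and 100% = SB-334867-A antagonist wells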
# OXTR potentiate: potentiators of human oxytocin receptor. activation, % at 3 µM. hit rate 0.061% among 320,000. AID 2445. P30559. CHO-OTR cells, Fluo-8 calcium fluorescence, potentiator mode; 0% = oxytocin EC15, 100% = EC100;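 active means activation above that plate's cutoff, the mean activation of tested compounds plus 3 SD, cut at about 6.6% in these data, passing the limit was not always enough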;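 further: 100% uses oxytocin at 75 nM as the full agonist control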
#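 Material: CHO-OTR cells, human receptor; compound dosing: single dose, 3.0 µM nominal final compound concentration; schedule: 6 min compound pre-incubation at room temperature, 100 s kinetic read; measured by: kinetic Fluo-8 calcium fluorescence; read-out basis: % activation vs EC15 and EC100 oxytocin; controls: EC15 oxytocin alone as 0%, 75 nM oxytocin as 100%; replicates: singlicate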
# CHO parental Ca: signal in parental CHO cells, OX1R antagonist counter-screen. hit rate 0.63% among 330,000. inhibition, % at 5.6 µM. AID 463079. parental CHO-K1, ATP-induced calcium, Fluo-8 fluorescence;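 active means inhibition above that plate's mean sample inhibition plus 3 SD, cut at about 26% in these data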;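 further: 0% = ATP-challenged DMSO wells and 100% = DMSO wells without ATP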
#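 Material: Parental CHO cells | Reagent: ATP | Compound dosing: Single nominal dose of 5.6 µM per compound | Detection: Intracellular calcium via Fluo-8 no-wash fluorescent dye | Read-out: % inhibition of ATP-induced calcium mobilization | Benchmarks: Low control ATP plus DMSO, high control DMSO only | Replicates: Singlicate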
# V1aR counter: activates human V1a receptor in oxytocin agonist counter-screen; P37288; CHO-V1R cells, Fluo-8 calcium fluorescence, agonist mode; 0% DMSO, 100% 3 nM vasopressin; activation, % at 3 µM; hit rate 0.25% among 320,000;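 active means activation above the mean activation of all tested compounds plus 3 SD, per screening run, cut at about 20% in these data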;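 further: signal is peak over basal fluorescence ratio across a 100 second FLIPR read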
# OX1R Fluo8 conf: OX1R (human) antagonism, confirmed; shares compounds with OX1R antag-2; CHO/OX1R cells, orexin A calcium Fluo-8 fluorescence; hit rate 38% among 1,100; AID 492963; inhibition, % at 5 µM; in the data active means inhibition above about 29%;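 further: 0% = agonist challenge alone and 100% = reference antagonist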
# CHO Ca counter: counter-screen: parental CHO calcium response change, triplicate; shares compounds with OX1R antag-2; parental CHO-K1, ATP-induced calcium, Fluo-8 fluorescence; inhibition, % at 5.6 µM; hit rate 9.3% among 1,100; AID 492965;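 active means inhibition above a per-plate limit, the mean inhibition of that plate's test compounds plus 3 SD, cut at about 25% in these data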;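 further: 0% = ATP challenge with DMSO and 100% = DMSO without ATP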
# OX1R HTRF conf: OX1R (human) antagonism, HTRF confirmed. shares compounds with OX1R antag-1. OX1R-expressing cells, HTRF antagonist assay. inhibition, % at 6.6 µM. hit rate 49% among 1,800; in the data active means inhibition above about 55%;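 further: CHO cells expressing OX1R stimulated with orexin A at about EC80; 0% = agonist challenge alone and 100% = reference antagonist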
# CHO-K1 HTRF cnt: counter-screen: parental CHO-K1 HTRF response. shares compounds with OX1R antag-1. parental CHO-K1 cells, HTRF counterscreen. inhibition, % at 6.6 µM. hit rate 48% among 1,800. AID 493232; in the data active means inhibition above about 17%;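 further: 0% = agonist challenge with vehicle and 100% = vehicle alone without agonist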
# An asterisk follows results filed as active; nt = not tested or not shown. A selection: hits, their analogues and other compounds. The true share with any hit is near 2.6%.
SMILES,OX1R antag-1,OXTR agonist,OX1R antag-2,OXTR potentiate,CHO parental Ca,V1aR counter,OX1R Fluo8 conf,CHO Ca counter,OX1R HTRF conf,CHO-K1 HTRF cnt
CCC(C)Sc1ccc([C@H]2N[C@@](C)(C(=O)OC)[C@H]3C(=O)N(CC)C(=O)[C@@H]23)cc1OC (stereo not given in full),2,1,-9,-6,-4,3,nt,nt,nt,nt
COC(=O)C1=C(C)NC2=C(C(=O)CC(C)(C)C2)C1c1cn(Cc2ccc(Br)cc2)nc1-c1ccccc1 (stereo not given),37,0,13,-4,-4,1,nt,nt,nt,nt
C/C(=N\Nc1cccc([N+](=O)[O-])c1)c1ccccc1O,76*,-1,28,-10,-10,-1,2,12,47,7
COc1ccccc1Nc1cc2cc(Br)ccc2c(=O)[nH]1,46,1,2,-20,-18,2,nt,nt,nt,nt
CCOn1c(=O)c(-c2cc(OC)ccc2OC)[n+]([O-])c2ccccc21,25,-1,-13,-8,-13,0,nt,nt,nt,nt
Nc1ncnc2c1c(-c1ccc(Oc3ccccc3)cc1)cn2C1CCCC1,20,0,-22,-9,-24,6,nt,nt,nt,nt
COc1cccc(C(=O)Nc2nnc(S(=O)(=O)Nc3cccc(C)c3)s2)c1,89*,2,36,-5,2,1,41*,2,75*,2
O=C(c1ccncc1)c1ccc(N2CCN(C3CC(=O)N(Cc4ccccc4)C3=O)CC2)cc1 (stereo not given),71*,19,33,-24,21,17,-1,0,20,1
CCOc1ccc(N(CC(=O)NCc2ccccc2C)S(C)(=O)=O)cc1,10,-2,-6,-4,-1,0,nt,nt,nt,nt
COc1ccccc1Nc1nc(-c2ccccc2)nc2ccccc12,2,-2,-40,-7,-29,0,nt,nt,nt,nt
O=C(O)CN(Cc1ccccc1)S(=O)(=O)c1ccc2c(c1)OCCO2,33,1,39,-3,-5,0,3,5,nt,nt
O=c1c2ccccc2oc2cc(-c3ccc4[nH]ccc4c3)ccc12,88*,0,67*,-12,-5,0,76*,3,88*,5
COc1ccccc1NS(=O)(=O)c1cc([N+](=O)[O-])ccc1N/N=C/c1c[nH]c2ccccc12,1,11,31,-17,21,10,20,24,nt,nt
N#CCC(CNc1ncc(C(F)(F)F)cc1Cl)OC(=O)c1c(F)cccc1F (stereo not given),25,0,46,-6,-24,0,18,-10,nt,nt
CCC(=O)Nc1ccc(NC(=S)NC(=O)c2oc3ccccc3c2C)cc1,5,1,-25,-7,-6,1,nt,nt,nt,nt
CCOC(=O)c1cc2c(=O)n3ccccc3nc2n(CC(C)C)c1=NC(=O)c1ccco1,117*,-1,-32,-11,-5,0,nt,nt,54,40*
O=S(=O)(NC1CC1)c1ccc(S(=O)(=O)N2CCCc3ccccc32)cc1,37*,9,82*,-14,1,7,60*,5,62*,-1
Cc1sc(NC(=O)Cn2[nH]c(=O)c3ccccc3c2=O)nc1-c1ccccc1,74*,-2,39*,-11,-10,0,43*,-4,76*,0
COc1cccc(C(=O)NCC2CCCN2S(=O)(=O)c2ccccc2)c1 (stereo not given),49*,1,40,-2,-30,1,13,-18,63*,-6
Cc1nc(-c2coc3cc(O)c(C)cc3c2=O)cs1,86*,4,33,-11,-5,3,28,-14,89*,-3
O=C(N/N=C/C(Cl)=C\c1ccccc1)c1cccs1,87*,-2,15,-10,2,0,nt,nt,62*,9
CCn1c(SCC(=O)Nc2ccc3c(c2)c2ccccc2n3CC)nnc1-c1ccco1,81*,-1,64*,-3,-23,-1,35*,-10,83*,3
O=C(COC(=O)COc1ccccc1[N+](=O)[O-])NCc1ccc2c(c1)OCO2,23,0,-9,-4,-12,1,nt,nt,nt,nt
Cc1cc(=O)[nH]c(SCC(=O)Nc2ccc(Br)cc2)c1C#N,93*,17,42*,-27,4,12,18,15,40,13
Cc1ccc(C(=O)Nc2ccc(Br)c(C(F)(F)F)c2)cc1,51*,0,29,-17,-3,2,6,4,34,12
SMILES,OX1R antag-1,OXTR agonist,OX1R antag-2,OXTR potentiate,CHO parental Ca,V1aR counter,OX1R Fluo8 conf,CHO Ca counter,OX1R HTRF conf,CHO-K1 HTRF cnt
COc1cccc2sc3cc(C#CC4(O)CCCCC4)ccc3c(=O)c12,80*,0,87*,-3,-4,1,55*,-13,87*,15
O=C(CN1CCN(c2ccc([N+](=O)[O-])cc2Cl)CC1)N1CCOCC1,25,2,-14,-9,-20,2,nt,nt,nt,nt
CC(NS(=O)(=O)c1cccc(S(=O)(=O)c2ccccc2)c1)C(=O)O (stereo not given),6,1,7,-11,4,0,nt,nt,nt,nt
CCOC(=O)N1CCN(C(=O)CSc2ccc(-c3ccccc3)nn2)CC1,92*,-2,26,-13,-10,-1,27,3,82*,-2
CC1C(=O)N2CCCc3cc(S(=O)(=O)Nc4ccccc4C(N)=O)cc1c32 (stereo not given),15,1,9,-8,2,0,nt,nt,nt,nt
CCOCCCn1c(=S)[nH]c2cc(C(=O)NCCc3ccccc3)ccc2c1=O,17,1,-24,-15,-10,2,nt,nt,nt,nt
O=S(=O)(c1ccccc1)N(CC1CO1)c1ccccc1 (stereo not given),22,-1,-5,-5,8,-1,nt,nt,nt,nt
CCN(CC)S(=O)(=O)c1ccc(Cl)c(C(=O)OC2CC(C)OC2=O)c1 (stereo not given),16,2,-20,-8,-19,4,nt,nt,nt,nt
